# Measured values published in ChEMBL document CHEMBL3813673, “Bistacrine derivatives as new potent antimalarials” (Bioorg Med Chem, 2016).
# Key:
# Plasmodium falciparum [1] = assay: Antimalarial activity against chloroquine-sensitive ring-stage Plasmodium falciparum 3D7 assessed as parasite viability after 72 hrs by malstat assay; assay type: functional, organism-based; settings: 3D7, 72 h
# Method in brief: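 P. falciparum 3D7: synchronized ring stages plated at 1% parasitemia with compounds dissolved in DMSO; 0.5% DMSO as negative control. Cultured in triplicate for 72 h, then viability read by Malstat assay (parasite lactate dehydrogenase activity). Each compound tested twice; IC50 and standard deviation calculated.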
# [2] = Cytotoxicity against mouse J774.1 cells after 24 hrs by AlamarBlue based cytotoxicity assay; assay type: cell-based; settings: J774.1, 24 h
# Method in brief: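 Compounds dissolved in DMSO and serially diluted. Cells incubated with them at 37 °C, 5% CO2 for 24 h. AlamarBlue solution then added and plates incubated for a further 24 and 48 h.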
# [3] = Selectivity index, ratio of IC50 for mouse J774.1 cells to IC50 for chloroquine-sensitive ring-stage Plasmodium falciparum 3D7; assay type: toxicity; settings: read-out: Ratio IC50
# Plasmodium falciparum [4] = assay: Inhibition of recombinant Plasmodium falciparum falcipain 2 assessed as hydrolysis of Cbz-Phe-Arg-AMC measured after 5 mins at 20 uM by spectrofluorometric method
# Method in brief: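 Recombinant falcipain-2 with Cbz-Phe-Arg-AMC substrate in 50 mM sodium acetate, pH 5.5, with 5 mM EDTA and 200 mM NaCl. Released AMC read by fluorescence (ex 380 nm, em 460 nm). Single-concentration screen; compounds giving over 35% inhibition went on to kinetic assays. Run twice.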
# [5] = Reversible inhibition of recombinant Plasmodium falciparum falcipain 2 assessed as hydrolysis of Cbz-Phe-Arg-AMC measured after 10 mins by spectrofluorometric method
# Method in brief: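 Substrate added to buffer containing falcipain-2 and a range of inhibitor concentrations. Fluorescence (ex 380, em 460 nm) followed over 10 min, in duplicate. Slopes (ΔF/min) of the progress curves plotted against inhibitor concentration; IC50 obtained by nonlinear regression.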
# Plasmodium falciparum [6] = assay: Antimalarial activity against chloroquine-resistant Plasmodium falciparum Dd2 assessed as parasite viability after 72 hrs by malstat assay; assay type: functional, organism-based; settings: Dd2, 72 h
# [7] = Selectivity index, ratio of IC50 for mouse J774.1 cells to IC50 for ring-stage Plasmodium falciparum Dd2; assay type: toxicity; settings: read-out: Ratio IC50
# [8] = Inhibition of beta-hematin formation; assay type: physicochemical
# Method in brief: (§1)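 Heme–pyridine complex absorbance, which obeys Lambert–Beer's law, used to quantify free heme in heme/hemozoin mixtures and so judge inhibition of β-hematin formation. Chloroquine served as positive control and DMSO as negative control.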
# [9] = Inhibition of beta-hematin formation in acetate solution at pH 4.5 measured after 60 mins by pyridine-based spectrophotometric assay; assay type: physicochemical; method in brief: as §1
SMILES,IC50 (Plasmodium falciparum [1]) [nM],IC50 [2] [nM],selectivity ratio [3],inhibition (Plasmodium falciparum [4]) [%],IC50 [5] [nM],IC50 (Plasmodium falciparum [6]) [nM],selectivity ratio [7],IC50 [8] [equiv],IC50 [9] [equiv]
CCCC1CCc2nc3ccccc3c(N)c2C1 (stereo unspecified),1520,43000,,,,,,,
Clc1ccc2c(NCCCCCCNc3c4c(nc5cc(Cl)ccc35)CCCC4)c3c(nc2c1)CCCC3,20,1800,90,36.9,17300,,,,
c1ccc2c(NCCCCCCCCNc3c4c(nc5ccccc35)CCCC4)c3c(nc2c1)CCCC3,110,1900,17.3,34.4,17100,300,6.33,,
CC1CCc2c(nc3ccc([N+](=O)[O-])cc3c2NCCCCCCNc2c3c(nc4ccc([N+](=O)[O-])cc24)CC(C)CC3)C1 (stereo unspecified),20,25000,1250,56.7,5200,,,,
CC1(C)CCc2c(nc3ccc([N+](=O)[O-])cc3c2NCCCCCCNc2c3c(nc4ccc([N+](=O)[O-])cc24)CC(C)(C)CC3)C1,40,7900,198,,,,,,
CC1(C)CCc2c(nc3ccccc3c2NCCCCCCNc2c3c(nc4ccccc24)CC(C)(C)CC3)C1,30,1800,60,,,,,,
CCOC1CCc2nc3cc(Cl)ccc3c(NCCCCCCCCCNc3c4c(nc5cc(Cl)ccc35)CCC(OCC)C4)c2C1 (stereo unspecified),200,1740,9,25,,160,,,
CCN(CC)CCCC(C)Nc1ccnc2cc(Cl)ccc12 (stereo unspecified) [CHLOROQUINE],,18400,,,,,,3.01,1.91
CC1CCc2c(nc3cc(Cl)ccc3c2NCCCCCCNc2c3c(nc4cc(Cl)ccc24)CC(C)CC3)C1 (stereo unspecified),50,1500,30,,,,,,
c1ccc2c(NCCCCCCNc3c4c(nc5ccccc35)CCCC4)c3c(nc2c1)CCCC3,100,2970,29.7,,,,,,
c1ccc2c(NCCCCCNc3c4c(nc5ccccc35)CCCC4)c3c(nc2c1)CCCC3,630,1800,2.86,,,550,3.27,,
c1ccc2c(NCCCCCCCNc3c4c(nc5ccccc35)CCCC4)c3c(nc2c1)CCCC3,70,1900,27.1,,,220,8.64,,
CCCC1CCc2nc3ccc(Cl)cc3c(N)c2C1 (stereo unspecified),210,8400,,,,,,,
Cc1ccc2nc3c(c(N)c2c1)CCCC3,2040,44300,,,,,,,
c1ccc2c(NCCCCCCCCCCNc3c4c(nc5ccccc35)CCCC4)c3c(nc2c1)CCCC3,110,1800,16.4,,,140,12.9,,
Nc1c2c(nc3ccc(Cl)cc13)CCCC2,4020,43200,,,,,,,
CC1CCc2nc3cc(Cl)ccc3c(NCCCCCCNc3c4c(nc5cc(Cl)ccc35)CCC(C)C4)c2C1 (stereo unspecified),30,7800,260,,,,,,
Nc1c2c(nc3ccccc13)CCCC2 [TACRINE],12500,> 100000,,,,,,,
COc1ccc2nc3c(c(NCCCCCCCCCNc4c5c(nc6ccc(OC)cc46)CCCC5)c2c1)CCCC3,110,1700,15,62.2,14900,160,,,
Nc1c2c(nc3ccc([N+](=O)[O-])cc13)CCCC2,3230,44600,,,,,,,
CC1(C)CCc2c(nc3cc(Cl)ccc3c2NCCCCCCNc2c3c(nc4cc(Cl)ccc24)CC(C)(C)CC3)C1,30,1500,50,,,,,,
